Measured values as given in ChEMBL document CHEMBL1781959, “Synthesis and in vitro antitumor activity of substituted quinazoline and quinoxaline derivatives: search for anticancer agent” (Eur J Med Chem, 2011).

How the values were obtained:
MOLT-4 = assay: Growth inhibition of human MOLT4 cells after 48 hrs by SRB assay; type: functional; conditions: MOLT-4, 48 h
Method in brief: (§1)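 NCI 60-panel five-dose assay at 0.01, 0.1, 1, 10 and 100 μM. Cells in RPMI 1640 with 5% FBS and 2 mM L-glutamine, preincubated 24 h, with time-zero plates TCA-fixed. Drug exposure 48 h at 37 °C. Read by SRB staining at 515 nm. GI50 is the concentration where [(Ti−Tz)/(C−Tz)]×100 = 50, taken from log concentration versus % growth curves.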

BT-549 = assay: Growth inhibition of human BT549 cells after 48 hrs by SRB assay; type: functional; conditions: BT-549, 48 h; method in brief: as §1
[1] = Cytotoxicity against human […] cells after 48 hrs by SRB assay; type: cell-based
Method in brief: (§2)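 NCI-60 five-dose screen in RPMI 1640 with 5% FBS and 2 mM L-glutamine; 5000–40,000 cells/well, 24 h pre-incubation. DMSO stocks diluted to 0.01, 0.1, 1, 10 and 100 μM final; 48 h at 37 °C, 5% CO2. Fixed with TCA (10% final adherent, 16% suspension), stained with 0.4% SRB, A515. GI50, TGI and LC50 taken from time-zero, control and test absorbances.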

ACHN = assay: Growth inhibition of human ACHN cells after 48 hrs by SRB assay; type: functional; method in brief: as §1
T47D = assay: Growth inhibition of human T47D cells after 48 hrs by SRB assay; type: functional
Method in brief: (§3)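 NCI-60 panel cells grown in RPMI 1640 with 5% FBS and 2 mM L-glutamine, then seeded at 5000–40,000 cells/well by doubling time and preincubated for 24 h. Compound in DMSO was tested either at 10^-5 M alone or at 0.01–100 μM in five doses, for 48 h at 37 °C. Cells were fixed with cold TCA (10% final), stained with SRB, and read at 515 nm. GI50 was taken from % growth relative to time-zero and control wells.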

[2] = Growth inhibition of human Hs 578T cells after 48 hrs by SRB assay; type: functional; method in brief: as §1
SW-620 = assay: Cytotoxicity against human SW620 cells after 48 hrs by SRB assay; type: cell-based; conditions: sw-620, 48 h
Method in brief: (§4)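 NCI-60 five-dose screen. Cells grown in RPMI 1640 with 5% FBS and 2 mM L-glutamine and pre-incubated 24 h; a time-zero plate is TCA-fixed. Drug added at 0.01, 0.1, 1, 10 and 100 µM (DMSO stock) for 48 h at 37 °C, 5% CO2. Fixed with cold TCA (10% final for adherent, 16% for suspension cells), stained with 0.4% SRB, A515. GI50, TGI and LC50 taken from dose-response curves.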

DU-145 = assay: Cytotoxicity against human DU145 cells after 48 hrs by SRB assay; type: cell-based; conditions: du-145, 48 h; method in brief: as §2
COLO 205 [3] = assay: Growth inhibition of human COLO205 cells after 48 hrs by SRB assay; type: functional; conditions: COLO 205, 48 h; method in brief: as §1
NCI-H322M = assay: Cytotoxicity against human NCI-H322M cells after 48 hrs by SRB assay; type: cell-based; method in brief: as §2
COLO 205 [4] = assay: Cytotoxicity against human COLO205 cells after 48 hrs by SRB assay; type: cell-based; conditions: colo 205, 48 h; method in brief: as §2
SK-OV-3 = assay: Growth inhibition of human SKOV3 cells after 48 hrs by SRB assay; type: functional; conditions: SK-OV-3, 48 h; method in brief: as §3
MDA-MB-468 = assay: Growth inhibition of human MDA-MB-468 cells after 48 hrs by SRB assay; type: functional; conditions: MDA-MB-468, 48 h; method in brief: as §1
M14 [5] = assay: Cytotoxicity against human M14 cells after 48 hrs by SRB assay; type: cell-based; conditions: m14, 48 h; method in brief: as §2
LOX IMVI = assay: Growth inhibition of human LOXIMVI cells after 48 hrs by SRB assay; type: functional; method in brief: as §1
SNB-75 = assay: Growth inhibition of human SNB75 cells after 48 hrs by SRB assay; type: functional; conditions: SNB-75, 48 h; method in brief: as §3
SN12C = assay: Growth inhibition of human SN12C cells after 48 hrs by SRB assay; type: functional; method in brief: as §3
HL-60(TB) = assay: Cytotoxicity against human HL-60(TB) cells after 48 hrs by SRB assay; type: cell-based; method in brief: as §2
NCI-H522 = assay: Cytotoxicity against human NCI-H522 cells after 48 hrs by SRB assay; type: cell-based; conditions: nci-h522, 48 h; method in brief: as §2
M14 [6] = assay: Growth inhibition of human M14 cells after 48 hrs by SRB assay; type: functional; conditions: M14, 48 h; method in brief: as §1
KM12 [7] = assay: Growth inhibition of human KM12 cells after 48 hrs by SRB assay; type: functional; conditions: KM12, 48 h; method in brief: as §1
UACC-257 [8] = assay: Cytotoxicity against human UACC257 cells after 48 hrs by SRB assay; type: cell-based; conditions: uacc-257, 48 h; method in brief: as §4
UACC-257 [9] = assay: Growth inhibition of human UACC257 cells after 48 hrs by SRB assay; type: functional; conditions: UACC-257, 48 h; method in brief: as §3
MCF7 = assay: Growth inhibition of human MCF7 cells after 48 hrs by SRB assay; type: functional; conditions: MCF7, 48 h; method in brief: as §1
[10] = Growth inhibition of human […] cells after 48 hrs by SRB assay; type: functional; method in brief: as §1
HCT-15 = assay: Growth inhibition of human HCT15 cells after 48 hrs by SRB assay; type: functional; conditions: HCT-15, 48 h; method in brief: as §1
A498 = assay: Cytotoxicity against human A498 cells after 48 hrs by SRB assay; type: cell-based; conditions: a498, 48 h; method in brief: as §2
SR = assay: Growth inhibition of human SR cells after 48 hrs by SRB assay; type: functional
Method in brief: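 Leukemia suspension line in the NCI-60 screen, grown in RPMI 1640 with 5% FBS and 2 mM L-glutamine and preincubated for 24 h. Exposure was either a single 10^-5 M dose or five doses from 0.01 to 100 μM, for 48 h at 37 °C. Settled cells were fixed with 80% TCA (16% final), stained with SRB, and read at 515 nm. GI50 was derived from % growth against time-zero and untreated controls.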

K562 = assay: Cytotoxicity against human K562 cells after 48 hrs by SRB assay; type: cell-based; conditions: k562, 48 h; method in brief: as §2
IGROV-1 = assay: Cytotoxicity against human IGROV1 cells after 48 hrs by SRB assay; type: cell-based; conditions: igrov-1, 48 h; method in brief: as §2
HOP-62 = assay: Cytotoxicity against human HOP62 cells after 48 hrs by SRB assay; type: cell-based; conditions: hop-62, 48 h; method in brief: as §2
U-251 = assay: Cytotoxicity against human U251 cells after 48 hrs by SRB assay; type: cell-based; conditions: u-251, 48 h; method in brief: as §4
KM12 [11] = assay: Cytotoxicity against human KM12 cells after 48 hrs by SRB assay; type: cell-based; conditions: km12, 48 h; method in brief: as §2

Structure (SMILES): O=c1c2ccccc2nc(-c2ccco2)n1/N=C/c1ccccc1Cl
- GI50 (MOLT-4): > 100 µM
- TGI (MOLT-4): > 100 µM
- GI50 (BT-549): 2.92 µM
- TGI (BT-549): 6.8 µM
- LC50 [1]: > 100 µM
- GI50 (ACHN): 3.12 µM
- TGI (ACHN): > 100 µM
- GI50 (T47D): 6.89 µM
- TGI (T47D): > 100 µM
- GI50 [2]: 15.2 µM
- TGI [2]: > 100 µM
- LC50 (SW-620): > 100 µM
- LC50 (DU-145): > 100 µM
- GI50 (COLO 205 [3]): 4.96 µM
- TGI (COLO 205 [3]): 34.1 µM
- LC50 (NCI-H322M): > 100 µM
- LC50 (COLO 205 [4]): > 100 µM
- GI50 (SK-OV-3): 3.68 µM
- TGI (SK-OV-3): 14.8 µM
- GI50 (MDA-MB-468): 9.96 µM
- TGI (MDA-MB-468): > 100 µM
- LC50 (M14 [5]): > 100 µM
- GI50 (LOX IMVI): 4.54 µM
- TGI (LOX IMVI): > 100 µM
- GI50 (SNB-75): 4.1 µM
- TGI (SNB-75): 7.51 µM
- GI50 (SN12C): 4.89 µM
- TGI (SN12C): > 100 µM
- LC50 (HL-60(TB)): > 100 µM
- LC50 (NCI-H522): 82.9 µM
- GI50 (M14 [6]): 10.8 µM
- TGI (M14 [6]): > 100 µM
- GI50 (KM12 [7]): 3.65 µM
- TGI (KM12 [7]): 25.4 µM
- LC50 (UACC-257 [8]): > 100 µM
- GI50 (UACC-257 [9]): 8.34 µM
- TGI (UACC-257 [9]): > 100 µM
- GI50 (MCF7): 5.29 µM
- TGI (MCF7): > 100 µM
- GI50 [10]: > 100 µM
- TGI [10]: > 100 µM
- GI50 (HCT-15): 5.73 µM
- TGI (HCT-15): > 100 µM
- LC50 (A498): > 100 µM
- GI50 (SR): > 100 µM
- TGI (SR): > 100 µM
- LC50 (K562): > 100 µM
- LC50 (IGROV-1): > 100 µM
- LC50 (HOP-62): > 100 µM
- LC50 (U-251): > 100 µM
- LC50 (KM12 [11]): > 100 µM
